Data published in the EternaBench riboswitch data.

System: MS2 coat protein
Experiment: apparent Kd, MS2 coat protein; higher = weaker binding; RNA-MaP array; FMN 200 µM where present
Summary of the method: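 The apparent Kd comes from binding curves fitted cluster by cluster, filtered, and summarised as a median. Those curves followed SNAP-549-labelled MS2 coat protein from 0.7 or 1.5 nM, doubling to 3 µM, on Illumina sequencing-chip clusters where stalled E. coli RNA polymerase had transcribed the designs, without and then with constant ligand. The buffer was 100 mM Tris-HCl pH 7.5, 80 mM KCl, 4 mM MgCl2, BSA, DTT, yeast tRNA and Tween-20, and green signal was normalised to red-channel RNA signal and control-cluster median Fmax.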

[1] = designed as: OFF switch for flavin mononucleotide, no ligand
[2] = ligand present: flavin mononucleotide, designed as: OFF switch for flavin mononucleotide
[3] = designed as: ON switch for flavin mononucleotide, no ligand
[4] = ligand present: flavin mononucleotide, designed as: ON switch for flavin mononucleotide

| Sequence | apparent Kd [1] [nM] | apparent Kd [2] [nM] | apparent Kd [3] [nM] | apparent Kd [4] [nM] |
| --- | --- | --- | --- | --- |
| CUGAGCUGAGGAUAUACAUGAGGAUCACCCAUGUGUUCGAGCUUGCGUACAGGCAGAUGUAGAAGGCAGUUCGG | 26.7 | 99.3 | – | – |
| UUAAUUAUACAAGGAUAUCUAUUGUUCUUUCGACUUACAUGAGGAUCACCCAUGUUAAUAUAUAUAGAGAAGGUGUAUUUUCAG | – | – | 43.3 | 25.4 |
| AGCUGGAGAGGAUAUACGUAGGUAAAAAAAGUCUGAUAACUACAUGAGGAUCACCCAUGUAGAAGGCUCUGGCA | 16 | 43.8 | – | – |
| UUGGACGUCGUAGGAUAUGUAGGAUAUUCCUACAUGAGGAUCACCCAUGUUGACAUGGAAGAAGUACAGAAGGACGAUGUCCAU | – | – | 15.9 | 4.5 |
| CCGAUUAGCACAGGAUAUGGGAAUUCGUAGUUUCCAGAAGGGUGAGCCAAUACAUGAGGAUCACCCAUGUGCGGUAGGUCGAGA | – | – | 51.1 | 60.7 |
| CGGCGUUGUCGAGAGGAUAUGCGGUGAUGGACAUGAGGAUCACCCAUGUUAGCGAUAGCAUUACGGUAGAAGGCUCUACAGCUGC | – | – | 65 | 17 |
| GCUGUGGCAUGAGGAUAUGGUCACCUUUGGUGACCAGAAGGCAUGUCAAUAGACAUGAGGAUCACCCAUGUAGUUAACACAGCA | – | – | 561 | 42.4 |
| GUUGCACAAGUUAACAUGAGGAUCACCCAUGUCAAAAGACAUGAGGAUAUGGAUCUGAAGAAGAUCCAGAAGGCAUAAUGCUAA | – | – | 796 | 117 |
| UUAUACGCUGAGGAUAUCAUCACUGAGAGGUGAUGAGAAGGCGGUACAUGAGGAUCACCCAUGUCUAUGGGCAG | 291 | 418 | – | – |
| GCUUCACAUGAGGAUCACCCAUGUUUUCGGAGUCGAGGAUAUGGUCACUGUAAACAGUGGCCAGAAGGCGAGGAGC | – | – | 18.2 | 16.7 |
| GGGUACAUCGGAGGAUAUCAUGUACAUACAUGAGGAUCACCCAUGUCGAUGGAGACAUCGGAGAUUGAGAAGGCCGAUGUACCG | – | – | 230 | 9.27 |
| CGCAUGCGUAGUAUUAGUUGCUGACAGGAUAUGACAUGAGGAUCACCCAUGUUUAUUAAGAAGAUUCAGAAGGGUCACGUUGCG | 6.87 | 5.8 | – | – |
| AGUCGGAGCAGAGGAUAUACAUGAGGAUCACCCAUGUAAUUAAGUGAAGCCUGGAAACAGGCAAUGUAGAAGGCUGCUCCGACA | 9.44 | 51.7 | – | – |
| GCACCUUUAUUUGAACCGAUACGAACAUGAGGAUCACCCAUGUAGGAUAUGCUAAAAGUUGUGUUGCAGAAGGACAUUUAGUGC | 9.36 | 8.98 | – | – |
| ACAAAGUGAGGAUAUGCUAUUAUACAUUAUUGUUAUUAUUUGCAGAAGGCACAUGAGGAUCACCCAUGUAAGAA | 29.8 | 22.6 | – | – |
| CAAUUGGCACAGAAGGGUGACAUGAGGAUCACCCAUGUAGCGUGGCAUUCAGGAGGAGCCACGCCACAGGAUAUGUGCCGGCAC | – | – | 138 | 116 |
| GUGCGAGGCUAGGAUAUUGUGGGUUUUUGUCUGCGAGAAGGAGCCACAUGAGGAUCACCCAUGUGGUGUUGCUC | 64.4 | 294 | – | – |
| AAUAGACAUGAGGAUCACCCAUGUGUAUAUGGGAGAGGAUAUACGGGACACAAGGGCGGAGUAGAAGGCUCGAGAC | – | – | 149 | 146 |
| AAAAAGAUAGGAUAUACAUGAAAAAAAAAAAAAAAAAAAAGACAUGAGGAUCACCCAUGUAGAAGGGUCAAAAA | 133 | 124 | – | – |
| GGUCACGUAGGAUAUACCUGGGCCUCUGAAUUCGGCAAUUUACAUGAGGAUCACCCAUGUAGAAGGACGAUGGC | 120 | 97.6 | – | – |
| UCCUUAAACACAGGAUAUCCUGCCGUACAUGAGGAUCACCCAUGUCCGGUCGGAGAAGGGUGGCGAAGGUAUGUGCGAAUUAAG | – | – | 8.23 | 5.41 |
| CGUAGGAUCCAGAAGGCAUGUACAUGAGGAUCACCCAUGUCGAUAGACAUGAGGAUAUGGAUCCUACGAAAAGUGCGAAAGCAC | – | – | 17.1 | 5.16 |
| UGGUACUAGGGAGGAUAUGGGAAGAUACAUGAGGAUCACCCAUGUUUAAGAAAGCCGAGAGGCAACUAGAAGGCCCUAGUACCU | – | – | 278 | 13.8 |
| GUCAGCAAAUAAGGAUAUACAUCACUGCUUCGGCAGUGUAUUAAGAUCACAUGAGGAUCACCCAUGUAGAAGGUAUAAGCUGAU | 8.12 | 29.4 | – | – |
